# Screens deposited in PubChem by several laboratories.
# SMARCA2 act: SMARCA2 (BRM) function activators, primary screen, cell-based, luminescence, high throughput; MG213 cells, MMTV-luciferase reporter, dexamethasone, overnight; activation, % at 9.1 µM; 1% of 370,000 active; AID 652017, 2013; in the data active = activation above about 7.8%;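 note: 0% = vehicle wells and 100% = reference activator wells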
# MC4R antag cAMP: MC4R antagonists of cAMP signaling, primary screen, cell-based, TR-FRET, antagonist arm of biased-ligand search. 0.48% of 360,000 active. MC4R-expressing cells, MTII-stimulated cAMP, LANCE TR-FRET. inhibition, % at 6.5 µM. Melanocortin receptor 4 (Homo sapiens), P32245;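 active = inhibition above its plate's cutoff, the mean of tested wells on that plate plus 3 SD, cut at about 29% in these data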;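 note: 0% = Melanotan II alone and 100% = Melanotan II plus saturating MCL0020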
# Target sequence (P32245 whole entry, looked up): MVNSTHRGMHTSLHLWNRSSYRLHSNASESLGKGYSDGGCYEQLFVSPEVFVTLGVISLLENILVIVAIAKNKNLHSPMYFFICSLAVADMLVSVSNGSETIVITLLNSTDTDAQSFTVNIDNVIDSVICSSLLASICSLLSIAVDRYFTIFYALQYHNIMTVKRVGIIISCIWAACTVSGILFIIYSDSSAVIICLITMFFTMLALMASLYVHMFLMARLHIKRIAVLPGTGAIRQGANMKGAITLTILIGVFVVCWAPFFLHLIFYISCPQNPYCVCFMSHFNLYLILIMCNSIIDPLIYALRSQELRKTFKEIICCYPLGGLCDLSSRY
#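 System: U2OS cells stably expressing human melanocortin 4 receptor (MC4R). Reagent: Melanotan II challenge after compound preincubation. Doses: 6.5 µM. Times: 30-min compound, 1-h challenge, 1-h detection, room temperature. Measured by: TR-FRET with Eu-cAMP and labeled anti-cAMP, 671 nm. Replicates: singlicate.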
# CFTR F508del cor: F508del CFTR correction, initial screen, CFBE line, single point; activity (quench increase), % at 7.58 µM; 0.36% of 350,000 active; AID 720511, 2013; CFBE cells, YFP halide quenching; stimulated with forskolin plus potentiator P3; % fluorescence drop versus neutral controls;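 active = mean added fluorescence quench of at least 8% versus neutral control, with both replicates also reaching 8%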;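 note: cells transiently co-express mutant CFTR-F508del with the halide-sensitive YFP; corrector assay measuring rescue of mutant channel to the surface after 24 h compound exposure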
# MC4R barr agon: MC4R agonists recruiting beta-arrestin, primary screen, cell-based, luminescence, agonist arm of biased-ligand search; 0.98% of 360,000 active; Melanocortin receptor 4 (Homo sapiens), P32245; activation, % at 8.9 µM; AID 540308, 2011; U2OS MC4R beta-arrestin complementation; percent of melanotan II response, DMSO zero;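 active = activation above a per-plate cutoff, the mean activation of sample wells on that plate plus 3 SD, cut at about 8% in these data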
# cAMP nonselect: nonselective cAMP signaling inhibitors, parental cells, counter-screen for MC4R biased antagonist project, cell-based, TR-FRET, U2OS, forskolin, triplicate. shares compounds with MC4R antag cAMP. LANCE TR-FRET. inhibition, % at 6.5 µM. 26% of 1,600 active;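 active = mean inhibition over triplicates above the low-control well mean plus 3 SD, set per campaign, cut at about 13% in these data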;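 note: signal is single emission at 671 nm which falls as cellular cAMP rises; 0% = forskolin-stimulated wells and 100% = buffer without forskolin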
# MC4R cAMP antag: MC4R cAMP antagonists, retest, confirmation, cell-based, TR-FRET; shares compounds with MC4R antag cAMP; MC4R-expressing cells, MTII-stimulated cAMP; inhibition, % at 6.5 µM; 27% of 1,600 active; AID 602195, 2012; in the data active = inhibition above about 29%;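 note: 0% = agonist stimulated wells alone and 100% = agonist stimulated wells plus saturating reference antagonist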
# Active calls of the source: *; x = not tested or not shown; + = active, no number; ! = a repeat was not active. In the library only some 2.1% were active in any assay of this set; here they are far more common.
SMILES,SMARCA2 act,MC4R antag cAMP,CFTR F508del cor,MC4R barr agon,cAMP nonselect,MC4R cAMP antag
CCOC(=O)c1ccc(S(=O)(=O)N2CCC(C(=O)N3CCN(c4ccccc4OC)CC3)CC2)cc1,-3.3,19.0,2.0,-1.8,x,x
CS(=O)(=O)c1ccc(C(=O)OCC(=O)NC(=O)C2CCCCC2)cc1[N+](=O)[O-],1.0,33.3*,-8.6,-3.7,25.3*,42.6*
O=C(NC(c1ccc(F)cc1)c1ccc2ccccc2n1)C1CCN(CCOc2ccc(Cl)cc2)CC1 (configuration not stated),-3.5,6.3,-2.1,7.9,x,x
COc1ccc(S(=O)(=O)Nc2ccc3c(c2)C(=O)N([C@@H](C)CO)C[C@H](C)[C@H](CN(C)Cc2ccc(Cl)c(Cl)c2)O3)cc1,x,x,1.9,x,x,x
O=C(CN1C(=O)NC2(CCCC2)C1=O)Nc1ccc(S(=O)(=O)N2CCOCC2)cc1,5.5,34.1*,-2.0,-2.4,1.0,-2.9
CC(=O)Oc1ccc2nc(-c3ccc(Br)o3)oc(=O)c2c1,-1.5,32.0*,-3.7,1.4,6.1,36.2*
Cc1ccc(NC(=O)c2cc(N3C(=O)C=CC3=O)ccc2N2CCOCC2)cc1Cl,0.4,53.8*,x,-1.4,-1.3,41.4*
COCCn1c(SCC(=O)NC2CCCCC2C)nnc1-c1ccncc1 (configuration not stated),0.5,29.3*,-1.0,0.3,0.0,-3.6
CNC(=O)NC(=O)C(C)OC(=O)c1c2c(nc3ccccc13)/C(=C/c1cccs1)CC2 (configuration not stated),0.9,30.4*,x,8.2,4.4,16.6
O=[N+]([O-])c1cccnc1S(=O)(=O)c1ccccc1,-8.8,32.6*,1.6,1.6,14.4*,38.2*
CCN(CC)C(=O)C(=O)Nc1ccc(Oc2ccccc2)cc1,0.2,32.5*,0.8,0.9,0.3,-10.6
COc1ccc(-n2c(CN3CCN(c4ccccn4)CC3)nc3ccc([N+](=O)[O-])cc3c2=O)c(OC)c1,4.2,38.1*,-0.2,-1.3,0.8,7.2
CCOc1ccc2nc(NC(=O)CSc3nc(-c4ccccc4)c(C#N)c(=O)[nH]3)sc2c1,4.4,31.4*,1.5,0.4,8.0,18.4
Cc1cccc(CS(=O)(=O)c2ncc(Cl)c(C(=O)Nc3nnc(C(C)C)s3)n2)c1,x,57.9*,x,-2.9,27.1*,53.8*
COC(=O)C1=C(C(=O)OC)SC2(S1)C(C(=O)OC)=C(C(=O)OC)SC1=C2c2cccc(C)c2NC1(C)C,-2.7,40.7*,x,0.5,11.4,44.5*
CCN(CC)S(=O)(=O)c1ccc(N2CCOCC2)c(NC(=O)c2ccccc2F)c1,0.4,30.4*,1.6,-3.1,3.0,18.1
O=C(CN1CCOCC1)NCC[C@H]1CC[C@H](NC(=O)c2ccc3c(c2)OCO3)[C@H](CO)O1,x,x,1.5,x,x,x
COc1ccc(NC(=O)/C(Cl)=C(/Cl)S(=O)Cc2ccc(Cl)cc2)cn1 (configuration not stated),-8.2,76.4*,-6.1,-7.1,10.5,53.5*
O=C1OCCC1Sc1nc2ccccc2n1Cc1ccccc1 (configuration not stated),-1.2,30.0*,x,-1.9,10.0,36.9*
O=C(Nc1nnc(C2CCCC2)s1)C1CCN(S(=O)(=O)c2ccc(Cl)cc2)CC1,2.6,29.9*,x,1.1,-0.4,-2.5
C[C@H](NC(=O)N(C)C[C@H]1OCc2ccccc2-c2ccccc2C(=O)N([C@@H](C)CO)C[C@H]1C)c1ccccc1,x,x,-2.6,x,x,x
Cc1cc(C)nc(Sc2ccc(/C=C(\C#N)C(N)=O)o2)n1,-3.1,-4.7,0.2,-1.6,x,x
COCC(=O)N(C)C[C@H]1Oc2ncc(C#Cc3ccc(F)cc3)cc2C(=O)N([C@H](C)CO)C[C@@H]1C,x,x,0.9,x,x,x
Nc1ccc(S(N)(=O)=O)cc1N,5.3,-2.2,1.7,-0.7,x,x
C[C@@H]1CN([C@@H](C)CO)C(=O)c2cc(C#CC3CCCCC3)cnc2O[C@H]1CN(C)S(=O)(=O)c1ccc(F)cc1,x,x,2.6,x,x,x
SMILES,SMARCA2 act,MC4R antag cAMP,CFTR F508del cor,MC4R barr agon,cAMP nonselect,MC4R cAMP antag
O=C(NCCCCCCNC(=O)N1CCCCCC1)N1CCCCCC1,1.0,29.7*,x,0.9,-2.6,-0.5
CCCCNc1c(-c2ccc(OC)c(SC3CCCCC3)c2)nc2cnccn12,x,31.9*,x,7.3,8.0,27.1
CCOC(=O)c1cnc2ccc(OCC)cc2c1NCc1ccccc1OC,-3.2,47.5*,x,1.7,16.4*,47.6*
COc1ccc(OC)c(-c2csc(NC(=O)Cc3ccccc3)n2)c1,-1.5,3.3,1.9,3.9,x,x
Cc1ccc(CS(=O)(=O)c2ncc(Cl)c(C(=O)Nc3nnc(C(C)C)s3)n2)cc1,-9.4,51.2*,5.3,-1.3,24.0*,40.9*
C[C@H]1CCCCO[C@H](CN(C)C(=O)Cc2ccccc2)[C@@H](C)CN([C@@H](C)CO)C(=O)c2cc(NC(=O)Cc3ccccc3)ccc2O1,x,x,0.5,x,x,x
CCc1ccc(OCC(=O)NC(NC(=S)Nc2ccccc2OC)C(Cl)(Cl)Cl)cc1 (configuration not stated),-1.9,38.3*,x,3.9,1.2,27.1
CC(C)CCOc1ccc(/C=C2\CCn3c2nc2cc(C(=O)O)ccc2c3=O)cc1,0.0,32.1*,0.0,1.8,-0.1,-8.4
CCc1ccc(OCc2n[nH]c(=S)n2Cc2ccccc2)cc1,1.9,-0.6,3.6,2.4,x,x
O=C(C(=O)N(Cc1ccccc1)Cc1ccccc1)c1c(-c2ccccc2)[nH]c2ccccc12,-6.3,50.2*,1.6,2.4,0.7,11.5
COc1ccc(NC(=O)c2cc(-c3cc(Cl)ccc3OC)n[nH]2)cc1OC,-0.4,16.2,5.5,-0.5,x,x
COc1cccc(CC(=O)Nc2nc(-c3cc(OC)ccc3OC)cs2)c1,-1.6,34.5*,1.4,5.1,0.7,0.5
COc1cc(/C=C2/C(=N)N3C(=NC2=O)SN=C3S(C)(=O)=O)ccc1OS(=O)(=O)c1ccc(C)cc1,-1.8,11.9,-1.4,-3.0,x,x
COc1cc(NC(=O)c2cccc3c(-c4cnn(C)c4)coc23)cc(OC)c1OC,-2.6,46.1*,-4.3,-0.6,-1.3,10.6
Cc1cc(C)n(S(=O)(=O)c2cc(C(=O)O)c(Cl)cc2Cl)n1,-0.1,1.0,-0.1,-0.4,x,x
O=C(C[C@H]1CC[C@H](NC(=O)C2CCC2)[C@H](CO)O1)NCC1CC1,x,x,-4.2,x,x,x
NCC[C@@H]1CC[C@@H](NC(=O)C2CCC2)[C@@H](CO)O1,x,x,-2.9,x,x,x
COc1ccc(NC(=O)N(C)C[C@@H]2OCCCC[C@@H](C)Oc3ccc(NC(=O)CCCN(C)C)cc3C(=O)N([C@@H](C)CO)C[C@H]2C)cc1,x,x,0.9,x,x,x
CC1CCN(C(=O)CSc2nnc3c(n2)[nH]c2ccc(F)cc23)CC1,-0.6,12.5,0.7,-1.6,x,x
C/C=C/c1ccc([C@@H]2[C@@H](CO)N(C(=O)CC)[C@@H]2CNC(=O)CC2CC2)cc1,x,x,1.6,x,x,x
